Only some compounds are listed: those with a hit (about 2.3% of all), similar ones and a draw of the others.
STEP block: STEP phosphatase inhibitors, primary screen, biochemical, fluorescence intensity, uHTS; Tyrosine-protein phosphatase non-receptor type 5 (Homo sapiens), P54829; recombinant STEP, OMFP fluorogenic substrate; inhibition, % at 20 µM; 360,000 tested, 0.25% active;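 active means inhibition at 20 µM, scaled per plate between control wells, above about 37%, limit read from the data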
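medium = Bis-Tris buffer pH 6.0, 2.5 mM DTT, 0.005% Tween 20 | test system = STEP (striatal-enriched tyrosine phosphatase) enzyme, cell-free | measure = normalized % inhibition | compound dosing = 20 µM, 1% DMSO | also added = 25 µM OMFP | schedule = reaction 20 min, ambient temperature | measured by = fluorescence read at 480 nm ex / 540 nm em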
DNMT1 block: human DNMT1 methyltransferase inhibitors, primary screen, biochemical, molecular beacon, fluorescence, HinP1I cleavage, uHTS | DNA (cytosine-5)-methyltransferase 1 (Homo sapiens), P26358 | inhibition (reported as % activation of signal), % at 10 µM | 360,000 tested, 0.83% active; in the data active means inhibition above about 50%
Target sequence (P26358 504-1616 limits assumed): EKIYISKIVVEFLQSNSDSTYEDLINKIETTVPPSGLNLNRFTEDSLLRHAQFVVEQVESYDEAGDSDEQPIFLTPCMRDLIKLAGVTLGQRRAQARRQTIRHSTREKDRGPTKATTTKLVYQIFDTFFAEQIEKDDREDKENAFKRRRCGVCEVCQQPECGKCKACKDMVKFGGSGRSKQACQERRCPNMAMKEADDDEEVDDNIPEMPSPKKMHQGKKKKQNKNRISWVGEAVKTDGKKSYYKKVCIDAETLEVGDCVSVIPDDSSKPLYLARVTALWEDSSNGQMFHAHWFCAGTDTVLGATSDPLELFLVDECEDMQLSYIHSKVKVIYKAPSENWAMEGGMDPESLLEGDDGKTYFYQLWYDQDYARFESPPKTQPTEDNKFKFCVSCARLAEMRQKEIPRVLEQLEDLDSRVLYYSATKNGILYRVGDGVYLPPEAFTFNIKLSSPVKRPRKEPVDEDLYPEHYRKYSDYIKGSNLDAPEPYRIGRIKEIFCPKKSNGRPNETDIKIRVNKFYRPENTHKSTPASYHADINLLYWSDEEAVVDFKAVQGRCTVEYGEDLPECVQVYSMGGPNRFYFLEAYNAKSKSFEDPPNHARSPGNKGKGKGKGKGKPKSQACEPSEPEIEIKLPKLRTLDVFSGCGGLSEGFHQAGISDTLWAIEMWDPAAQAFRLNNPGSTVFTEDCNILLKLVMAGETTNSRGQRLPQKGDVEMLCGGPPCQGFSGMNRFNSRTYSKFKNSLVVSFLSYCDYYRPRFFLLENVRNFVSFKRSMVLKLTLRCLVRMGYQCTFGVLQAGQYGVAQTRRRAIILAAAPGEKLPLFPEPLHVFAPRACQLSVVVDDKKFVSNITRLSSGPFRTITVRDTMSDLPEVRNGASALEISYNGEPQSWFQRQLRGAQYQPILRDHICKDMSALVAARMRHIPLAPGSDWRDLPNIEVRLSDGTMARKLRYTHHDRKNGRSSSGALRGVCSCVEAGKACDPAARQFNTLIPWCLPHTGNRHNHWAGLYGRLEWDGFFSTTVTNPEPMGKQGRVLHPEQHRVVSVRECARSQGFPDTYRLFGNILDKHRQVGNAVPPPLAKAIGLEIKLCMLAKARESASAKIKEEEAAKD
Scp-1 inhibitor: Scp-1 phosphatase inhibitors, primary screen, biochemical, colorimetric, uHTS. Carboxy-terminal domain RNA polymerase II polypeptide A small phosphatase 1 (Homo …. inhibition, % at 20 µM. Recombinant Scp1, phosphopeptide, malachite green phosphate absorbance. 340,000 tested, 0.88% active;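 active means inhibition above about 50% at 20 µM, limit read from the data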
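Test system: SCP-1 phosphatase catalytic domain, residues 76-261; measured by: colorimetric phosphate reagent with accelerator and stabiliser, absorbance at 630 nm; timing: enzyme reaction 45 min at room temperature, colour 5 min, stabilisation 30 min; also added: Phosphorylated 17-residue peptide substrate; compound dosing: one concentration, 20 µM, with 1.0% DMSO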
LMPTP block: LMPTP phosphatase inhibitors, primary screen, biochemical, fluorescence intensity, uHTS; Low molecular weight phosphotyrosine protein phosphatase (Homo sapiens), P24666; recombinant LMPTP-A, OMFP fluorogenic substrate; inhibition, % at 20 µM; 360,000 tested, 0.22% active; AID 651560, 2012;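 active means compounds that cut the enzyme signal by at least half of the control window in the single-dose screen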
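Test system – LMPTP-A phosphatase enzyme · Quantity – 0.625 nM LMPTP-A final · Reagent – OMFP substrate, 400 µM final · Dosing – one test concentration per compound, 20 µM, with 3% DMSO overall · Timing – 50 min enzyme reaction at room temperature, protected from light · Detection – fluorescence intensity · Controls – substrate-only low control, DMSO enzyme-plus-substrate high control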
NadD block: inhibitors of S. aureus NadD, primary screen, biochemical, colorimetric, uHTS; AID 602399, 2012; Nicotinate-nucleotide adenylyltransferase NadD (Staphylococcus aureus N315); inhibition, % at 20 µM; purified NadD enzyme, colorimetric absorbance read-out; 360,000 tested, 0.78% active; in the data active means inhibition above about 26%
SUMO1 PPI mod: modulators of SUMO1 protein-protein interactions, primary screen, biochemical, uHTS | Small ubiquitin-related modifier 1 (Homo sapiens), P63165 | SUMO1 binding to a labelled peptide, TR-FRET, 1 h | inhibition, % at 20 µM | 360,000 tested, 0.33% active | AID 602429, 2012; in the data active means inhibition above about 37%
Beacon interf DR: spectral interference with molecular beacon fluorescence, dose response, artefact control for DNMT1 inhibitor project, biochemical, fluorescent molecular beacon; AID 602382, 2012; IC50, µM; spectral interference counter-screen; 200 tested, under 10 active; shares compounds with DNMT1 block; call rule not given here
DNMT1 inh conf: DNMT1 methyltransferase inhibitor retest, confirmation, biochemical, molecular beacon, fluorescence, single concentration | 2,300 tested, 8% active | shares compounds with DNMT1 block | inhibition, % at 10 µM | DNMT1 molecular beacon HinP1I cleavage;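 active means average inhibition of at least 30% in the single-concentration confirmation test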
Beacon interf: counter-screen for DNMT1 inhibitors: spectral interference; DNMT1 molecular beacon spectral interference counterscreen, fluorescence 485/520; shares compounds with DNMT1 block; 2,300 tested, 1% active; activation (fluorescence interference), % at 10 µM;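 active means activation of at least 30% at 10 µM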;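 further: DNMT1 catalytic domain with a HinP1I cleavage step and a FAM/dabcyl DNA beacon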
A number is an active result; 0 = inactive; - = no result given.

SMILES | STEP block | DNMT1 block | Scp-1 inhibitor | LMPTP block | NadD block | SUMO1 PPI mod | DNMT1 inh conf | Beacon interf | others
CC(c1ccon1)N(C)C(=O)c1ccc2nc(Cc3cccc(Cl)c3)oc2c1 (configuration not stated) | 0 | 0 | 0 | 0 | 0 | 0 | - | -
Oc1ccc(/C=N/Nc2ccnc3cc(Cl)ccc23)c(O)c1 | 0 | 84 | 0 | 0 | 0 | 112 | 0 | 0
CCN(CC)CCNC(Cc1ccccc1)c1cccc(OC)c1 (configuration not stated) | 0 | 0 | 0 | 0 | 0 | 0 | - | -
O=S(=O)(NC1CCCCC1Nc1ccc(Cl)cc1)c1ccccc1 (configuration not stated) | 0 | 73 | 0 | 0 | 0 | 0 | 0 | 0
CCOc1ccc(CCN2C(=S)N([C@@H](CC(C)C)CN3CCC[C@@H]3CN3C(=S)NC[C@@H]3CC(C)C)C[C@@H]2Cc2ccc(O)cc2)cc1 | 0 | 0 | - | 0 | 0 | 0 | - | -
CCC(C(=O)NC1CCCC1)n1c(C2CCCC2)nc2ccccc21 (configuration not stated) | - | - | - | 0 | - | 0 | - | -
Cc1ccc(Nc2nnc(SCc3nc4ccccc4c(=O)[nH]3)s2)cc1 | 0 | 66 | 0 | 0 | 0 | 0 | 0 | 0
Cc1ccc(C(=O)Nc2ncccc2O)o1 | 0 | 0 | 0 | 0 | 0 | 0 | - | -
Cc1cccc(Cl)c1OCCCn1ccnc1 | 0 | 67 | 0 | 0 | 0 | 0 | 0 | 0
Cc1ccc(-c2nnn(CC(=O)Nc3ccc4nn(-c5ccccc5)nc4c3)n2)o1 | 0 | 50 | 0 | 0 | 34 | 0 | 0 | 0
COc1ccccc1C1=NC(c2ccc(F)cc2)N=C1C (configuration not stated) | 0 | 74 | 0 | 0 | 0 | 0 | 0 | 0
COc1cccc(S(=O)(=O)N(C)C[C@@H]2Oc3cc(Br)ccc3S(=O)(=O)N([C@@H](C)CO)C[C@@H]2C)c1 | 0 | 83 | - | 0 | 0 | 0 | 0 | 0
Cc1ccccc1NC(=O)COC(=O)/C=C/c1cn(-c2ccccc2)nc1-c1cccnc1 | 0 | 52 | 0 | 0 | 0 | 0 | 0 | 0
Cc1cc(N/N=C/c2ccc(O)cc2O)nc(-c2ccccc2O)n1 | 0 | 0 | 0 | 0 | 0 | 0 | - | -
CC(C)CC(=O)O/N=C1\C(=O)N(c2ccccc2)c2ccccc21 | 0 | 0 | 0 | 0 | 0 | 0 | - | -
CCOC(=O)C1=C(CSc2nc3c(cc2C#N)CCC3)OC(N)=C(C#N)C1c1ccccc1 (configuration not stated) | 0 | 0 | 0 | 0 | 0 | 0 | - | -
CC(=O)c1ccc(NC(=S)N2CCCC2)cc1 | 0 | 0 | 0 | 0 | 0 | 0 | - | -
Cc1ccc(S(=O)(=O)N(C)c2ccc(OC(C)C(=O)N(C)c3ccccc3)cc2)cc1 (configuration not stated) | 0 | 79 | 0 | 0 | 0 | 0 | 0 | 0
Cc1ccc(C2(COC(=O)C(C)C)CO2)c(OC(=O)C(C)C)c1 (configuration not stated) | 0 | 0 | 0 | 0 | 0 | 0 | - | -
O=C(CN1C(=O)/C(=C\C=C\c2ccccc2)SC1=S)Nc1ccc(F)cc1 | 0 | 0 | 0 | 0 | 0 | 0 | - | -
CCCCn1c(SCC(=O)NCc2ccco2)nc2ccccc2c1=O | 0 | 0 | 0 | 0 | 0 | 0 | - | -
O=C(COC(=O)c1ccccc1Oc1ccccc1)NCc1ccco1 | 0 | 55 | 70 | 0 | 0 | 0 | 0 | 0
O=S1(=O)N[C@H](Cc2ccccc2)COc2cc(N3CCC[C@@H]3CO)ccc21 | - | - | - | 0 | 0 | 0 | - | -
Nc1ccc2nc3c(=O)n(C4CCCCC4)c(=O)[nH]c3nc2c1 | 0 | 0 | 0 | 0 | 0 | 0 | - | -
CN(C)CCCN(C(=O)c1ccc([N+](=O)[O-])o1)c1nc2cc3c(cc2s1)OCO3 | 0 | 0 | 0 | 0 | 0 | 0 | - | -
SMILES | STEP block | DNMT1 block | Scp-1 inhibitor | LMPTP block | NadD block | SUMO1 PPI mod | DNMT1 inh conf | Beacon interf | others
CCn1c(C)cc(C=C2C(=O)c3ccccc3C2=O)c1C | 0 | 0 | 0 | 0 | 0 | 0 | - | -
COCCN(C(=O)COC(=O)C1(C)CC1(Cl)Cl)c1c(N)n(Cc2ccccc2)c(=O)[nH]c1=O (configuration not stated) | 0 | 0 | 0 | 0 | 0 | 0 | - | -
CCOc1ccc(/C=c2\sc3nc(-c4ccco4)nn3c2=O)cc1OCC | 0 | 64.7 | 0 | 0 | 0 | 0 | 0 | 0
CCCC(=O)Nc1ccc(S(=O)(=O)Nc2cc(OC)ncn2)cc1 | 0 | 0 | 0 | 0 | 0 | 0 | - | -
CC(=O)Nc1ccc(CNc2nc3cc(-c4cccc(C(F)(F)F)c4)sc3c(=O)n2C)cc1 | 0 | 60.7 | - | 0 | 0 | 0 | 0 | 0
Cc1ccc(/C=N/NC(=O)c2cc3c(ccc4ccccc43)o2)o1 | 0 | 0 | 0 | 0 | 0 | 0 | - | -
Cc1ccc(S(=O)(=O)N2CCCCC2)cc1NC(=O)c1cnccn1 | 0 | 0 | 0 | 0 | 0 | 0 | - | -
Cc1c(C(=O)NCc2ccc3c(c2)OCCO3)sc(=O)n1Cc1ccc(S(=O)(=O)N(C)C)cc1 | 0 | 0 | - | 0 | 0 | 0 | - | -
COc1cccc(CN2CC(C(=O)NCCc3nccs3)CCC2=O)c1 (configuration not stated) | 0 | 0 | - | 0 | 0 | 0 | - | -
CCCCc1cc(=O)oc2cc(C)c(CN3CCCC3)c(O)c12 | 0 | 96 | 0 | 0 | 0 | 0 | 0 | 0
Cc1ccc(-c2nnc(Nc3cccc(O)c3)c3ccccc23)cc1S(=O)(=O)NCCO | 0 | 90 | 0 | 0 | 0 | 0 | 0 | 0
O=c1[nH]c(=O)c2nc3c4ccccc4c4ccccc4c3nc2[nH]1 | 0 | 78.6 | 0 | 0 | 0 | 83.8 | 0 | 0
CCc1ccc(N(CC(=O)NC(C)(C)C)C(=O)CCC(=O)Nc2ccccn2)cc1 | 0 | 60 | 0 | 0 | 0 | 0 | 0 | 0
CCOC(=O)C1=C(C)N=c2sc(=Cc3ccc(OCC(=O)O)cc3)c(=O)n2C1c1ccc(Cl)cc1 (configuration not stated) | 0 | 91.8 | - | 75.9 | 0 | 44.1 | 98.8 | 0 | Beacon interf DR=0
O=C(c1ccc(Cl)c(Cl)c1)N1CCC(=O)N([C@H](COCc2ccc(Cl)cc2)Cc2ccccc2)CC1 | - | - | - | 0 | 0 | 0 | - | -
Cc1nn(C)c(C(=O)NNC(=O)Nc2cccc(C(F)(F)F)c2)c1Cl | 0 | 0 | 0 | 0 | 0 | 0 | - | -

Assay outcomes deposited in PubChem BioAssay by Sanford-Burnham Center for Chemical Genomics.
